Results reported in ChEMBL document CHEMBL1240478, “Inhibitors of human neutrophil elastase based on a highly functionalized N-amino-4-imidazolidinone scaffold” (Eur J Med Chem, 2010).
Calls of active or inactive are those of the source. The rule behind the calls is not given here.

Key:
[1] = biological target: T1, Neutrophil elastase (Homo sapiens) (UniProt P08246); test: Inhibition of human neutrophil elastase at 3.5 mM after 30 mins assessed as p-nitroaniline release
T1 sequence (whole entry): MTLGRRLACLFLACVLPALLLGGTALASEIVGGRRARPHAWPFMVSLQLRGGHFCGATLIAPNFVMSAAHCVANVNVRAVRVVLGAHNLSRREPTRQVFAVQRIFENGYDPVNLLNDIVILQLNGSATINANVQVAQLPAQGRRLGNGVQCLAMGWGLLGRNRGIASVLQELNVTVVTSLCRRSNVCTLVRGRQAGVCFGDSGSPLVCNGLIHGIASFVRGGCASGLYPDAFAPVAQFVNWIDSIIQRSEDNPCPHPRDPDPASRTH
Method in brief: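 HNE (7.0 μM stock) preincubated 30 min at 25 °C with inhibitor in DMSO at inhibitor/enzyme ratio 500, in 0.1 M HEPES/0.5 M NaCl pH 7.25. Methoxysuccinyl-Ala-Ala-Pro-Val p-nitroanilide then added, and p-nitroaniline release followed at 410 nm for 2 min. DMSO-only control. Remaining activity = (v/v0)×100, mean of duplicate or triplicate runs.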

[2] = biological target: Myeloblastin (proteinase 3) (Homo sapiens) (UniProt P24158); test: Inhibition of human neutrophil proteinase 3 at 1.73 mM
Sequence of Myeloblastin (proteinase 3) (Homo sapiens) (P24158 whole entry, looked up): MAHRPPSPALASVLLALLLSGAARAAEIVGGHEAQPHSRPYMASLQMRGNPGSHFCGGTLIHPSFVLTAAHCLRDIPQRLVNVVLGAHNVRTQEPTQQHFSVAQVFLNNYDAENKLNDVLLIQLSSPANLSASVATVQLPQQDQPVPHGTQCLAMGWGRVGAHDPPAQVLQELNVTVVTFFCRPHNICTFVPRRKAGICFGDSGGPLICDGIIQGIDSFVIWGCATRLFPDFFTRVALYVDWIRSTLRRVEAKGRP

Neutrophil elastase = biological target: T2, Neutrophil elastase (Homo sapiens, UniProt P08246); test: Reversible competitive inhibition of human neutrophil elastase by Dixon plot analysis
T2 sequence (P08246 whole entry): T1 sequence (whole entry)

Row | SMILES | inhibition [1] | inhibition [2] | Ki (Neutrophil elastase)
1 | O=C(NN1CNC(Cc2ccccc2)C1=O)C1CC(=O)N(Cc2ccccc2)C1 (racemic) | 0% | 0% | 
2 | O=C(O)c1ccccc1C(=O)NN1CNC(Cc2ccccc2)C1=O (racemic) | 0% | 0% | 
3 | CC(C)CC1C(=O)N(NC(=O)c2ccccc2C(=O)O)CN1Cc1ccccc1 (racemic) | 0% | 0% | 
4 | Cc1ccc(S(=O)(=O)N(N2CN(Cc3ccccc3)C(CC(C)C)C2=O)S(=O)(=O)c2ccc(C)cc2)cc1 (racemic) | 0% | 0% | 
5 | CC(C)CC1C(=O)N(N(S(C)(=O)=O)S(C)(=O)=O)CN1Cc1ccccc1 (racemic) | 0% | 0% | 
6 | O=C(O)CCC(=O)NN1CNC(Cc2ccccc2)C1=O (stereo not given) | 0% | 0% | 
7 | CCOC(=O)CNC(=O)NN1CN(Cc2ccccc2)C(CC(C)C)C1=O (racemic) | 0% | 0% | 
8 | CC(C)CC1C(=O)N(NC(=O)CCC(=O)O)CN1Cc1ccccc1 (racemic) | 0% | 0% | 
9 | O=C(NN1CNC(Cc2ccccc2)C1=O)C1CC(=O)N(Cc2ccc(F)cc2)C1 (racemic) | 0% | 0% | 

The next lines start with the values.

Row | inhibition [1] | inhibition [2] | Ki (Neutrophil elastase) | SMILES
10 | 0% | 0% |  | O=C(NN1CN(Cc2ccccc2)C(Cc2ccccc2)C1=O)C1CC(=O)N(Cc2ccco2)C1 (racemic)
11 | 0% | 0% |  | CC(C)CC1C(=O)N(NC(=O)CCc2ccccc2)CN1Cc1ccccc1 (racemic)
12 | 0% | 0% |  | CC(C)CC1C(=O)N(NC(=O)NCCc2ccccc2)CN1Cc1ccccc1 (racemic)
13 | 0% | 0% |  | O=C(NN1CN(Cc2ccccc2)C(Cc2ccccc2)C1=O)C1CC(=O)N(Cc2ccc(F)cc2)C1 (racemic)
14 | 0% | 0% |  | O=C(NCCc1ccccc1)NN1CNC(Cc2ccccc2)C1=O (racemic)
15 | 0% | 0% |  | CCOC(=O)CNC(=O)NN1CN(Cc2ccccc2)C(Cc2ccccc2)C1=O (racemic)
16 | 0% | 0% |  | O=C(NCCc1ccccc1)NN1CN(Cc2ccccc2)C(Cc2ccccc2)C1=O (racemic)
17 | 0% | 0% |  | O=C(O)CCC(=O)NN1CN(Cc2ccccc2)C(Cc2ccccc2)C1=O (racemic)
18 |  | inactive | 7.34 µM | CC(C)C[C@@H]1C(=O)N(NC(=O)[C@@H](Cc2ccccc2)NC(=O)OCc2ccccc2)CN1Cc1ccccc1 (racemic)
19 | 0% | 0% |  | O=C(NN1CN(Cc2ccccc2)C(Cc2ccccc2)C1=O)C1CC(=O)N(Cc2ccccc2)C1 (racemic)
20 | 0% | 0% |  | O=C(O)c1ccccc1C(=O)NN1CN(Cc2ccccc2)C(Cc2ccccc2)C1=O (racemic)
